The values below come from ChEMBL document CHEMBL1126267, “A novel synthesis and potent antiinflammatory activity of 4-hydroxy-2(1H)-oxo-1-phenyl-1,8-naphthyridine-3-carboxamides” (1992).

For orientation: inhibition in vivo means the drop in the measured response relative to a control, in per cent.

Common to all, as to type: functional
Settings in all cases: route oral

Experiment [1] relates to Rattus norvegicus. The experiment is described as follows: Antiinflammatory activity on Zymosan-induced rat's paw edema(ZPE) after peroral administration of 100 mg/kg dose with control swelling of 71.7%. In short, it runs like this:
(§1)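 Male Wistar rats weighing about 150 g were dosed orally with compound suspended in 5% arabic gum. 1 h later, 1% zymosan in 0.1 mL saline was injected subplantarly into the hind paw. Paw volume was measured by plethysmograph before dosing and 4 h after zymosan, with edema as the volume difference. Inhibition % was derived from mean swelling versus the control group.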

In experiment [2] the test system is Rattus norvegicus. In words: Inhibition of Zymosan-induced rat's paw edema(ZPE) after peroral administration of 100 mg/kg dose. In short, it runs like this:
(§2)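 Male Wistar rats (about 150 g) were dosed orally with compound suspended in 5% arabic gum, 1 h before a subplantar hind-paw injection of 0.1 mL saline. The irritant was 1% zymosan for 33 or 1% λ-carrageenin for 34. Paw volume was measured by plethysmograph before dosing and at 4 h (zymosan) or 3 h (carrageenin). Swelling is relative to initial volume, as mean ± SEM. % inhibition is versus the control group's mean swelling.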

Experiment [3] relates to Rattus norvegicus. In words: Antiinflammatory activity on Carrageenan rat's paw edema(CPE) after peroral administration of 100 mg/kg dose with control swelling of 64.2%. Background: Carrageenan injected into the paw causes an acute inflammation.
The subject of experiment [4] is Rattus norvegicus. In words: Compound was tested for the inhibition of rat reversed passive Arthus pleurisy after peroral administration of 100 mg/kg dose at 6.01*10e6 no of cells with 7.4*10e6 cells of control. The method in brief: (§3)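 Male Wistar rats (about 250 g) under ether received 0.2 mL rabbit anti-egg-albumin antiserum intrapleurally. Thirty min later they got 15 mg EA/100 g body weight in 0.1 mL saline iv. Compounds were given orally beforehand. Rats were killed 4.5 h after induction and the thoracic cavity rinsed with 5 mL saline. Exudate volume and infiltrated cell count were read as mean ± SE. % inhibition is versus control.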

Experiment [5] relates to Rattus norvegicus. The experiment is described as follows: Inhibition of carrageenan-induced rat's paw edema (CPE) after peroral administration of 100 mg/kg dose. In short, it runs like this:
as §2

For experiment [6], the system named is Rattus norvegicus. The experiment is described as follows: Compound was tested for the inhibition of rat reversed passive Arthus pleurisy after peroral administration of 100 mg/kg dose at 0.65 mL of exudate volume with 0.82 mL of control (injected intrapleurally). The method in brief: as §3
For experiment [7], the system named is Rattus norvegicus. In words: Antiinflammatory activity on Carrageenan rat's paw edema(CPE) after peroral administration of 100 mg/kg dose with control swelling of 68.1%.
The test system of experiment [8] is Rattus norvegicus. In words: Antiinflammatory activity on Zymosan-induced rat's paw edema(ZPE) after peroral administration of 100 mg/kg dose with control swelling of 62.8%. In short, it runs like this:
as §1

Experiment [9] relates to Rattus norvegicus. The experiment is described as follows: Compound was tested for the inhibition of rat reversed passive Arthus pleurisy after peroral administration of 100 mg/kg dose at 0.8 mL of exudate volume with 0.84 mL of control (injected intrapleurally). The method in brief:
(§4)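 Male Wistar rats (about 250 g) were given compound orally before the antiserum. Under ether anesthesia, 0.2 mL rabbit anti-egg albumin antiserum was injected intrapleurally. After 30 min, egg albumin (15 mg/100 g body weight in 0.1 mL saline) was given iv. Rats were killed 4.5 h later and the thoracic cavity was rinsed with 5 mL saline. Exudate volume and infiltrated cell number were measured, with inhibition % versus controls as mean ± SEM.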

For experiment [10], the system named is Rattus norvegicus. The experiment is described as follows: Compound was tested for the inhibition of rat reversed passive Arthus pleurisy after peroral administration of 100 mg/kg dose at 4.47*10e6 no of cells with 5.72*10e6 cells of control. In short, it runs like this: as §3
In experiment [11] the test system is Rattus norvegicus. In words: Compound was tested for the inhibition of rat reversed passive Arthus pleurisy after peroral administration of 100 mg/kg dose at 4.4*10e6 no of cells with 5.72*10e6 cells of control. In short, it runs like this:
as §3

Experiment [12] deals with Rattus norvegicus. In words: Compound was tested for the inhibition of rat reversed passive Arthus pleurisy after peroral administration of 100 mg/kg dose at 0.71 mL of exudate volume with 0.84 mL of control (injected intrapleurally). In short, it runs like this: as §4
In experiment [13] the test system is Rattus norvegicus. In words: Compound was tested for the inhibition of rat reversed passive Arthus pleurisy after peroral administration of 100 mg/kg dose at 4.81*10e6 no of cells with 5.72*10e6 cells of control. The method in brief: as §3
Experiment [14] concerns Rattus norvegicus. In words: Compound was tested for the inhibition of rat reversed passive Arthus pleurisy after peroral administration of 100 mg/kg dose at 0.62 mL of exudate volume with 0.54 mL of control (injected intrapleurally). The method in brief:
as §4

Experiment [15] deals with Rattus norvegicus. In words: Antiinflammatory activity on Zymosan-induced rat's paw edema(ZPE) after peroral administration of 100 mg/kg dose with control swelling of 62.0%. In short, it runs like this:
as §1

The test system of experiment [16] is Rattus norvegicus. The experiment is described as follows: Compound was tested for the inhibition of rat reversed passive Arthus pleurisy after peroral administration of 100 mg/kg dose at 3.43+/-0.11*10e6 no of cells with 3.62*10e6 cells of control. The method in brief: as §3
Experiment [17] deals with Rattus norvegicus. In words: Antiinflammatory activity on Carrageenan rat's paw edema(CPE) after peroral administration of 100 mg/kg dose with control swelling of 74.7%.
Experiment [18] has as its system Rattus norvegicus. In words: Compound was tested for the inhibition of rat reversed passive Arthus pleurisy after peroral administration of 100 mg/kg dose at 0.64 mL of exudate volume with 0.82 mL of control (injected intrapleurally). In short, it runs like this:
as §4

In experiment [19] the test system is Rattus norvegicus. The experiment is described as follows: Compound was tested for the inhibition of rat reversed passive Arthus pleurisy after peroral administration of 100 mg/kg dose at 3.74*10e6 no of cells with 7.4*10e6 cells of control. The method in brief:
as §3

Experiment [20] deals with Rattus norvegicus. The experiment is described as follows: Antiinflammatory activity on Carrageenan rat's paw edema(CPE) after peroral administration of 100 mg/kg dose with control swelling of 73.7%.
Experiment [21] deals with Rattus norvegicus. The experiment is described as follows: Antiinflammatory activity on Zymosan-induced rat's paw edema(ZPE) after peroral administration of 100 mg/kg dose with control swelling of 72.9%. The method in brief:
as §1

The subject of experiment [22] is Rattus norvegicus. The experiment is described as follows: Compound was tested for the inhibition of rat reversed passive Arthus pleurisy after peroral administration of 100 mg/kg dose at 0.58 mL of exudate volume with 0.82 mL of control (injected intrapleurally). In short, it runs like this:
as §4

The subject of experiment [23] is Rattus norvegicus. The experiment is described as follows: Compound was tested for the inhibition of rat reversed passive Arthus pleurisy after peroral administration of 100 mg/kg dose at 3.44*10e6 no of cells with 7.4*10e6 cells of control. The method in brief:
as §3

As to `O=C(Nc1ccc(Cl)nc1)c1c(O)c2cccnc2n(-c2ccccc2)c1=O`, the Swelling in the experiment with Rattus norvegicus [1] is given as 65.1%; in the experiment with Rattus norvegicus [3], 66.8%. The inhibition in vivo at 100 mg/kg was 9.2% in the experiment on Rattus norvegicus [2], 18.8% in the experiment on Rattus norvegicus [4], -4% in the experiment with Rattus norvegicus [5] and 20.7% in the experiment on Rattus norvegicus [6].

In the case of `COc1ccc(NC(=O)c2c(O)c3cccnc3n(-c3ccccc3)c2=O)cc1`, the Swelling in the experiment with Rattus norvegicus [7] is on record as 69.4%; in the experiment with Rattus norvegicus [8], 62.6%. Besides, the inhibition in vivo at 100 mg/kg is 0.3% in the experiment on Rattus norvegicus [2], 5.1% with Rattus norvegicus [9], -1.9% with Rattus norvegicus [5] and 25.4% in the experiment on Rattus norvegicus [10].

For the compound `COc1ccccc1NC(=O)c1c(O)c2cccnc2n(-c2ccccc2)c1=O`, the Swelling is given as 65.9% with Rattus norvegicus [1] and 70.7% with Rattus norvegicus [3]. In addition, the inhibition in vivo at 100 mg/kg is 8.1% with Rattus norvegicus [2], 26.8% in the experiment with Rattus norvegicus [11], -10.1% in the experiment on Rattus norvegicus [5] and 16.7% with Rattus norvegicus [12].

Regarding `O=C(Nc1ccc([N+](=O)[O-])cc1)c1c(O)c2cccnc2n(-c2ccccc2)c1=O`, the Swelling in the experiment with Rattus norvegicus [7] is 85.7%; in the experiment with Rattus norvegicus [8], 67.6%. Besides, the inhibition in vivo at 100 mg/kg in the experiment with Rattus norvegicus [2] was -7.6%; in the experiment with Rattus norvegicus [5], -25.8%; in the experiment on Rattus norvegicus [12] it was 16.7%; with Rattus norvegicus [13], 18.5%.

As to `O=C(Nc1ccc(Cl)cc1)c1c(O)c2cccnc2n(-c2ccccc2)c1=O`, the Swelling was 66.4% with Rattus norvegicus [7] and 54.8% in the experiment with Rattus norvegicus [15]. Also, the inhibition in vivo at 100 mg/kg in the experiment with Rattus norvegicus [2] was 11.6%; with Rattus norvegicus [14], -16.3%; with Rattus norvegicus [5], 2.5%; in the experiment on Rattus norvegicus [16], 18.8%.

With `CCOC(=O)c1c(O)c2cccnc2n(-c2ccccc2)c1=O`, the inhibition in vivo at 100 mg/kg turned out to be 23.5% with Rattus norvegicus [2] and 15.5% in the experiment on Rattus norvegicus [5]. For the same compound, the Swelling in the experiment on Rattus norvegicus [15] was 47.2%; in the experiment with Rattus norvegicus [17] it was 63.1%.

With `O=C(NCc1ccncc1)c1c(O)c2cccnc2n(-c2ccccc2)c1=O`, the inhibition in vivo at 100 mg/kg worked out at 22% with Rattus norvegicus [18], 10% with Rattus norvegicus [2], 15.4% in the experiment with Rattus norvegicus [5] and 49.5% in the experiment on Rattus norvegicus [19]. The Swelling in the experiment with Rattus norvegicus [1] is recorded as 64.5%; in the experiment with Rattus norvegicus [3], 54.3%.

`O=C(NCc1cccnc1)c1c(O)c2cccnc2n(-c2ccccc2)c1=O`: the results for the Swelling in the experiment on Rattus norvegicus [20] and in the experiment on Rattus norvegicus [21] were 62.8% and 54.3%, respectively. The inhibition in vivo at 100 mg/kg came to 25.5% in the experiment with Rattus norvegicus [2], 14.7% in the experiment with Rattus norvegicus [5], 29.3% with Rattus norvegicus [22] and 53.5% with Rattus norvegicus [23].
